Screening results (PubChem)
Casp6 inh: human caspase-6 inhibitors, primary screen, biochemical, VEID-R110 fluorescence, single point, set 2. P55212. purified caspase-6, Z-VEID-R110 cleavage fluorescence. inhibition, % at 12.5 µM. 350,000 compounds, 0.53% hits;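 active = mean inhibition across replicates at least about 35%, with every replicate also reaching that limit, limit read from the data; inconclusive = only one of the two criteria met; inactive = neither criterion met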;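 note: 0% = median of neutral control wells and 100% = no fluorescence left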
Target sequence (P55212 24-179 limits assumed): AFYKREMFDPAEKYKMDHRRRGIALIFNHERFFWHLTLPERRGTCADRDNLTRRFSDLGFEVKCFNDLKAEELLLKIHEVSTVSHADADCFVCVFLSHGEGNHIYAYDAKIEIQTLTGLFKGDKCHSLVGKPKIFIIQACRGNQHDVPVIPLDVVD
Target sequence (P55212 194-293 limits assumed): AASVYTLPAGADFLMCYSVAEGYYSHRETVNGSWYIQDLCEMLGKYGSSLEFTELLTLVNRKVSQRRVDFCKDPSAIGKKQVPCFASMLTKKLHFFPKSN
FN deposit inh: inhibitors of fibronectin matrix deposition, primary screen, AH1F cells, Alexa488-fibronectin fluorescence, plate reader | AH1F fibroblasts, overnight | inhibition, % at 12.6 µM | 350,000 compounds, 0.086% hits | AID 743247, 2014;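 active = mean inhibition across replicates of 30% or more, regardless of how many single replicates reach that level; inconclusive = mean under 30% yet at least half of replicates reach 30%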;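 note: positive control wells lacked labelled fibronectin entirely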
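Assay system: AH1F fibroblasts assembling fluorescent fibronectin matrix; Amount: 10000 AH1F cells per well; Buffer or medium: DMEM, 2% serum; Probe or stimulus: Alexa488-fibronectin, 24 nM final in well; Doses: single compound dose, delivered by pin transfer; Incubation: 1 h adhesion, overnight exposure; Measured by: fluorescence 485/525 nm; Read-out: fibronectin deposition inhibition.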
CaV13 FRET inh: Primary screen for inhibitors of IQ motif and Ca2+-dependent inactivation inhibitor domain binding in CACNA1D, Förster resonance energy transfer in living cells, … | inhibition, % at 12.3 µM | 340,000 compounds, 0.098% hits | HEK cells, CFP/YFP FRET ICDI-IQ, plate reader, 10 min; percent FRET-ratio fall versus neutral wells;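 active = mean replicate inhibition of at least 30% and at least 1% of replicates passing that level; inconclusive = only one of the two criteria is met; inactive = neither criterion is met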;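 note: 0% = median of the neutral control wells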
XiGFP reactiv: activators of inactive X chromosome reactivation, primary screen, imaging, XiGFP fibroblasts, GFP high-content imaging, set 2; XiGFP mouse fibroblasts, % GFP-positive cells imaging, 3 d; cells co-treated with 5-aza-dC sensitizer; scaled so ellipticine positive control = 100%; activation, % at 7.58 µM; 360,000 compounds, 0.055% hits; AID 743238, 2013;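 active = mean normalized replicate activation at least 10% and every replicate at or above 10%; inconclusive = only one of the two criteria met; inactive = mean below 10% and not all replicates reach 10%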;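 note: 0% = median of on-plate neutral control wells and 100% = ellipticine 6 µM median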
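System: 68-5-11 XiGFP fibroblast line; Timing: 3 days compound exposure; Compound dosing: one concentration, pinned; Benchmarks: positive control ellipticine, 6 µM final; Buffer or medium: DMEM containing 5-aza-dC.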
DENV2 CPE: inhibitors of DENV2 cytopathic effect, primary screen, cell-based, plate reader, single concentration; 350,000 compounds, 1.7% hits; DENV2-infected cells, cytopathic effect rescue; AID 651640, 2012; CPE inhibition, % at 9.99 µM; in the data active = CPE inhibition above about 20%, passing the limit was not always enough; inconclusive = no clear call, values can overlap the other calls; tested in BHK-21 cells;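 note: 0% = median of neutral control wells and 100% = median of positive control wells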
* = called active by the depositor; ? = inconclusive; . = not tested or not shown. An excerpt weighted towards active compounds, which were near 2% of everything screened.

SMILES	Casp6 inh	FN deposit inh	CaV13 FRET inh	XiGFP reactiv	DENV2 CPE
Cc1ccc(S(=O)(=O)n2c(C)nc3ccccc32)cc1	41*	4	-19	0	-3
C[C@H](CO)N1C[C@H](C)[C@H](CN(C)Cc2ccccc2)Oc2ccc(NC(=O)CCN3CCOCC3)cc2CC1=O	-1	.	.	0	-1
Cc1ccc(-c2nn(-c3ccccc3)cc2C=C2SC(=S)N(CCS(=O)(=O)O)C2=O)cc1	78*	7	-5	0	-5
COc1ccc(SC[C@H](C)CN2CC[C@H](NC(=O)OCc3ccccc3)CCC2=O)cc1	1	-2	-9	0	-1
C/C(=N/NC(=O)CNc1ccc(C)cc1)c1ccc(Br)s1	1	.	-6	.	4
O=C1C=C(NCCc2cc(Br)c(O)c(Br)c2)C(=O)c2ncccc21	96*	7	-7	0	-7
Cc1cc(C(=O)Nc2cccc3c2O[C@@H](CN(C)C(=O)Nc2ccc(C(F)(F)F)cc2)[C@@H](C)CN([C@@H](C)CO)C3=O)n(C)n1	-1	.	.	-1	-10
CCCC(=O)NC1=C(Cl)C(=O)c2ccccc2C1=O	27	1	-2	4	-1
CCCNC(=O)C[C@H]1CC[C@@H]2[C@@H](COc3ccc(NC(=O)c4ccccc4)cc3C(=O)N2C)O1	1	-5	.	0	-5
CCCNC(=O)N1[C@H](C#N)[C@H](c2ccc(-c3cccc(OC)c3)cc2)[C@@H]1CO	-2	.	.	.	.
C[C@@H]1CN([C@@H](C)CO)C(=O)c2cc(Br)cnc2O[C@@H]1CN(C)C(=O)c1ccccc1F	1	3	.	1	-3
O=C1CN(C(=O)COC(=O)c2ccc([N+](=O)[O-])o2)c2ccccc2N1	39*	-1	-3	0	3
COCCNC(=O)CCC1CCN(Cc2ccc(-c3ccccc3)cc2)CC1	19	1	-2	0	48*
CC(=O)c1cccc(NC(=S)N2CCN(S(=O)(=O)c3ccc(F)cc3)CC2)c1	3	-4	-9	0	?
CC1Cc2ccccc2N1C(=O)COC(=O)c1ccc([N+](=O)[O-])o1 (stereo not drawn)	47*	5	-6	0	-2
CCN(CC)C1CCN(Cc2c(C(=O)N3CCCCCCC3)nc3ccc(Cl)cn23)C1 (stereo not drawn)	64*	.	.	0	35*
C[C@@H]1CCCCO[C@H](CN(C)S(=O)(=O)c2ccc(Cl)cc2)[C@H](C)CN([C@H](C)CO)C(=O)c2cc(N(C)C)ccc2O1	-1	.	.	-1	89*
C[C@@H]1CN([C@H](C)CO)C(=O)c2cc(NS(C)(=O)=O)ccc2O[C@H]1CN(C)C(=O)Nc1ccc2c(c1)OCO2	0	.	.	0	-1
O=C(O)CCC(=O)Nc1sc2c(c1C(=O)Nc1ccccc1)CCCCC2	47*	-10	-3	0	-4
C[C@@H]1CN([C@H](C)CO)C(=O)c2cc(NS(=O)(=O)c3ccc(F)cc3)ccc2O[C@H]1CN(C)Cc1ccc(-c2ccccc2)cc1	-1	.	.	0	30*
O=S(=O)(c1ccc(Cl)cc1)N1[C@@H]2CNC[C@H]1C2c1ccc(-c2cccnc2)cc1 (stereo partly drawn)	0	3	.	0	3
CN(C)c1ccc2c(c1)[C@H]1C[C@@H](CC(=O)NCc3ccc(Oc4ccccc4)cc3)O[C@H](CO)[C@H]1O2	0	-19	.	0	82*
Cc1noc(C)c1NC(=O)Nc1ccc2c(c1)C(=O)N([C@H](C)CO)C[C@H](C)[C@H](CN(C)Cc1ccc(Cl)c(Cl)c1)OCCCC[C@@H](C)O2	2	.	.	0	35*
COc1cc([N+](=O)[O-])cc(/C=C2/SC(=S)N(Cc3ccccc3)C2=O)c1O	.	-11	-22	0	7
CC(C)NC(=O)Nc1ccc2c(c1)C(=O)N([C@H](C)CO)C[C@@H](C)[C@H](CN(C)S(=O)(=O)c1cccs1)O2	.	2	.	-1	.
CN(C)C(=O)c1cccc(-c2ccc([C@@H]3[C@@H](CO)N4C(=O)CN(C(=O)C5CCCCC5)C[C@H]34)cc2)c1	4	5	.	0	39*
C[C@@H]1CCCCO[C@H](CN(C)C(=O)Cc2ccccc2)[C@H](C)CN([C@@H](C)CO)C(=O)c2cc(NC(=O)Nc3ccc(C(F)(F)F)cc3)ccc2O1	-2	.	.	0	44*
C[C@H]1CN([C@@H](C)CO)C(=O)c2cc(NC(=O)Nc3cccc4ccccc34)ccc2O[C@@H]1CN(C)Cc1ccccc1	0	.	.	-1	-11
